Measurements taken from article PMC3685407 (Neuropharmacology, 2013).
Where two headings read alike, the source gives them in different places.

What was measured:
[1] = system: L-dopa-induced AIMs in parkinsonian rats; conditions: cited from earlier work
[2] = system: L-dopa-induced dyskinesias in Parkinson’s disease patients; conditions: small clinical trial, ref http://www.neuraltus.com/pages/news.html; cited from earlier work
muscle nAChRs = muscle nAChRs (Homo sapiens, UniProt P02708+P07510+Q07001); experiment: biochemical; type: binding
Sequence of muscle nAChRs (P07510 23-517): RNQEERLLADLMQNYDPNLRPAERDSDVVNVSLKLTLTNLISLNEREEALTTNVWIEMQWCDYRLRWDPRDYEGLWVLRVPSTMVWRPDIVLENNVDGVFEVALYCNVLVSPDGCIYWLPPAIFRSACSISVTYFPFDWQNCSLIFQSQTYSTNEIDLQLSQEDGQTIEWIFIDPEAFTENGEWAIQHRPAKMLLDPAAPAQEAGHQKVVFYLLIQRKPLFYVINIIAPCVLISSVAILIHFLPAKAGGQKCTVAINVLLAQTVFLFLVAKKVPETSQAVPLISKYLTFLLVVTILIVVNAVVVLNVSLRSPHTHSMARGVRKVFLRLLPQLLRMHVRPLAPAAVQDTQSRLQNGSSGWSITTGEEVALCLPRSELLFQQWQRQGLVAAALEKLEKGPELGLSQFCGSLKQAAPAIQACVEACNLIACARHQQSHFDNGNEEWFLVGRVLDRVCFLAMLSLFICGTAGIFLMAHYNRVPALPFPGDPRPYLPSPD
Sequence of muscle nAChRs (Q07001 22-517): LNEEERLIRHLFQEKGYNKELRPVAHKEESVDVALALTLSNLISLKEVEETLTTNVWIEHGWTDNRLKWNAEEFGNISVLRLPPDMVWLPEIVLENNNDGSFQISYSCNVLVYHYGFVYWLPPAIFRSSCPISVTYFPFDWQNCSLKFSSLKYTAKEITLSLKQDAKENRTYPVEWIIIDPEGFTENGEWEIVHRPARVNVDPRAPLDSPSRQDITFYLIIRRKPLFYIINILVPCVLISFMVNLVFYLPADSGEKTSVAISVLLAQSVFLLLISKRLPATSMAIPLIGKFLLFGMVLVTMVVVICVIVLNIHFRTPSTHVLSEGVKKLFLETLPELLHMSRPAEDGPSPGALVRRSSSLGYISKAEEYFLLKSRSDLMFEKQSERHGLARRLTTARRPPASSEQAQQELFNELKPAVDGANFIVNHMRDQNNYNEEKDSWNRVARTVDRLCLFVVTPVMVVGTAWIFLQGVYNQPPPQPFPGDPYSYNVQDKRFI
Sequence of muscle nAChRs (P11230 24-501, further chain): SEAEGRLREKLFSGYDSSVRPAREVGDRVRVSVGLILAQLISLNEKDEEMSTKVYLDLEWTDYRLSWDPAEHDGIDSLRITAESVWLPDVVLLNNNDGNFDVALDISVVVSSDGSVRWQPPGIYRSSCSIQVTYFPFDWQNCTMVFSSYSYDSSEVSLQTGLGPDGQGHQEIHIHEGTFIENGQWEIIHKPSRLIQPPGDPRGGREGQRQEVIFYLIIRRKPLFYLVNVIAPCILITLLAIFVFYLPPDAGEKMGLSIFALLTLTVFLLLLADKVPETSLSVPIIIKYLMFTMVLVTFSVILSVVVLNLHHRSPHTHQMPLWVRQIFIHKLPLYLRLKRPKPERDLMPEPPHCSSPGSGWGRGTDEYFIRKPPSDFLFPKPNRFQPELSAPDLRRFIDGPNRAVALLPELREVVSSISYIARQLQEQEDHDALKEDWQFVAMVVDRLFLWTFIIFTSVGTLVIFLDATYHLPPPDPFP
Sequence of muscle nAChRs (P02708 21-457): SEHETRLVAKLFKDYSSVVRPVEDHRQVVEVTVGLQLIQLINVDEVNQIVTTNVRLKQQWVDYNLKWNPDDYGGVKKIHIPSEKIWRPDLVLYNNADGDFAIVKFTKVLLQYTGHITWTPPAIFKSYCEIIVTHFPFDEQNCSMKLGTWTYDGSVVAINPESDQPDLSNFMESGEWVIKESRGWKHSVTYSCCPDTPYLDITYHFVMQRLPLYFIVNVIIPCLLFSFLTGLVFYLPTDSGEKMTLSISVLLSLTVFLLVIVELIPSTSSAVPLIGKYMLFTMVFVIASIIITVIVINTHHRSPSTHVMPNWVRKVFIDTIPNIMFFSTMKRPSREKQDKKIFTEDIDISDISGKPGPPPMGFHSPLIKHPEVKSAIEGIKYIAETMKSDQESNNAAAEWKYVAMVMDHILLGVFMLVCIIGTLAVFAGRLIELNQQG

[3] = system: L-dopa-induced AIMs in 6-OHDA lesioned rats; conditions: cited from earlier work
human α7 nAChRs = human α7 nAChRs (Homo sapiens, UniProt P36544); experiment: biochemical; type: binding
Sequence of human α7 nAChRs (P36544 23-502): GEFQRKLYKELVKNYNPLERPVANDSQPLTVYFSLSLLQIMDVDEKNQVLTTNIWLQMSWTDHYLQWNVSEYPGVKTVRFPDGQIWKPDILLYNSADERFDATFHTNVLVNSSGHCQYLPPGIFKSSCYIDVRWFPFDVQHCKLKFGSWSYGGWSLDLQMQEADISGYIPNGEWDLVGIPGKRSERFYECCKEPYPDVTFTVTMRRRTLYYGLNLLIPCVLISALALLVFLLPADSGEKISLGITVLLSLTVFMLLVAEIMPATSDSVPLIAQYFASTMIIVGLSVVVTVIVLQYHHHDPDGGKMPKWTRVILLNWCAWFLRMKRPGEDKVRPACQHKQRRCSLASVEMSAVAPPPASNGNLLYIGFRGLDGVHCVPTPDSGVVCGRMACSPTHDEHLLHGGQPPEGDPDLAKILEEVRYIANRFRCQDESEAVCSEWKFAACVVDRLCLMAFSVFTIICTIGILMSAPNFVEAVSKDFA

[4] = system: L-dopa-induced AIMs in 6-OHDA lesioned rats; experiment: L-dopa-induced AIMs in rats with severe unilateral 6-OHDA lesion; type: in vivo, rat; conditions: for AIM subtypes significantly affected by nAChR compounds: axial, oral, forelimb AIMs; for AIM subtypes significantly affected by nAChR compounds / Decrease in total AIM scores: severe dopaminergic lesion; for Decrease in total AIM scores: maximal decrease over the treatment periods, L-dopa 6 or 8 mg/kg plus benserazide 15 mg/kg sc; for Reduction in L-dopa-induced AIMs: range over the series, rats with severe nigrostriatal damage; for Total AIMs score: summary table, L-dopa 6 or 8 mg/kg plus benserazide, group not stated
human α3β4 nAChRs = human α3β4 nAChRs (Homo sapiens, UniProt P30926+P32297); experiment: Competition membrane binding
Sequence of human α3β4 nAChRs (P32297 32-505): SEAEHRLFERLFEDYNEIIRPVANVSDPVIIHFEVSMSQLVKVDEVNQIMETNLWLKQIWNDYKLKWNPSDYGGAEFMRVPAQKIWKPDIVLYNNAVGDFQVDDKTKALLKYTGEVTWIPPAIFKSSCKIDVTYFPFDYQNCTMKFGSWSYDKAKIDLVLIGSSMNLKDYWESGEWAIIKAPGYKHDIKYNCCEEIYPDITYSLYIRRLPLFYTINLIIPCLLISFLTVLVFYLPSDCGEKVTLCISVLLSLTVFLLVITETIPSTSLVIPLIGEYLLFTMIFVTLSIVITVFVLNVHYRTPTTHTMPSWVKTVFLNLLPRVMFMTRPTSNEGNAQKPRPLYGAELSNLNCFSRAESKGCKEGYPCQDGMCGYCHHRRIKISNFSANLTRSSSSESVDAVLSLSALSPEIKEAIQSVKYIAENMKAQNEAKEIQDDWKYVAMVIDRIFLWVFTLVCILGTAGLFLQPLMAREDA
Sequence of human α3β4 nAChRs (P30926 22-498): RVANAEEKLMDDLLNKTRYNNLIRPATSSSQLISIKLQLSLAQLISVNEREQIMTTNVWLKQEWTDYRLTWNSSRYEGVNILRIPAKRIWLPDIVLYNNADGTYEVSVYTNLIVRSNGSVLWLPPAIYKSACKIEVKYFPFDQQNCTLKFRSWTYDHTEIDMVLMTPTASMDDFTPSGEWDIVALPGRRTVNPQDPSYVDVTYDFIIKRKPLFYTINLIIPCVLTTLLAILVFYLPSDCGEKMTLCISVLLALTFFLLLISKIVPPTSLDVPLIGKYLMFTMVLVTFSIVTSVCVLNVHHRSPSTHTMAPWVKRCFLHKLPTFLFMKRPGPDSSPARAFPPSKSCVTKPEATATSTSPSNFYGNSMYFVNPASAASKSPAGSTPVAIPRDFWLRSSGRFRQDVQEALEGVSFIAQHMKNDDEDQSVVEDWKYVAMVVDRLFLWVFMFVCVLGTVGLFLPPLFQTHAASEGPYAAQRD

[5] = system: ^3H-dopamine release from rat striatal synaptosomes; conditions: read-out: EC50 for 3H-dopamine release; rat striatum; ref Zwart et al., 2008; cited from earlier work
[6] = system: forelimb use asymmetry in 6-OHDA lesioned rats; experiment: Limb use asymmetry test; type: in vivo, rat; conditions: for % Contralateral limb use, nAChR compound: 5 min period, mean ± S.E.M of 5–9 rats
How it was run: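 Unilateral intracranial 6-OHDA lesions in rats (230–250 g). Forelimb use was rated over 5 min, once before and once 60 min after sc L-dopa plus benserazide (8.0 or 6.0 mg/kg plus 15 mg/kg, depending on study). The read-out was % contralateral limb use. Test compound was given by minipump or sc injection. In one study, testing was 4 wk after L-dopa treatment began.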

[7] = rats with severe dopaminergic lesions, ref Bordia et al., 2010

For `c1cncc(OC[C@@H]2CCN2)c1` [A85380], the “Effect on L-dopa-induced AIMs” value ([1]; 6-OHDA lesioned rats, ref Huang et al., 2011b) is listed as “reduced L-dopa-induced AIMs”.

In the case of `CN1CCC[C@H]1c1cccnc1` [Nicotine], the “Effect on L-dopa-induced dyskinesias” value [2] is listed as “reduced several components of L-dopa-induced dyskinesias”, the Ki (muscle nAChRs) is listed as 3500 nM and the “AIM subtypes significantly affected by nAChR compounds” value (“AIM subtypes significantly affected” below) [3, 7] is listed as “Oral = forelimb”. For the same compound, the “Decrease in total AIM scores” value [3, 7] was 35%, the “Total AIMs score” value [3, 7] was about 75 and the “Persistence of the effect on L-dopa-induced AIMs with treatment” value ([1]; study ended at this time, ref Bordia et al., 2008, Bordia et al., 2010) was “at least 4 months”.

In the case of `OCCCCC#Cc1cncc(OC[C@@H]2CCN2)c1` [Sazetidine, 6-(5-(((S)-azetidin-2-yl)methoxy)pyridine-3-yl)hex-5-yn-1-ol], the Ki (human α7 nAChRs) is reported as 3300 nM, the “Effect on L-dopa-induced AIMs” value ([4]; 0.5 mg/kg sc twice daily, L-dopa 8 mg/kg plus benserazide) is reported as “no effect” and the “Effect on L-dopa-induced AIMs” value ([4]; 1.0 mg/kg sc twice daily, L-dopa 8 mg/kg plus benserazide, P < 0.05) is reported as “decline in total, oral and forelimb AIMs”. The “Effect on L-dopa-induced AIMs” value ([4]; 2.0 mg/kg sc twice daily, compared with 1.0 mg/kg dose, data not shown) was “Results were similar”, the “AIM subtypes significantly affected” value [4] was “Oral = forelimb” and the “Decrease in total AIM scores” value [4] was 23%. For the same compound, the “Reduction in L-dopa-induced AIMs” value [4] was 23–32%, the “Total AIMs score” value [4] was about 75 and the Ki (muscle nAChRs) was 180 ± 84 nM. The Ki (human α3β4 nAChRs) was 30 ± 2 nM and the EC50 [5] was 1 nM.

With `CN[C@@H](C)C/C=C/c1cncc(OC)c1` [TC-2696] the Ki (human α7 nAChRs; read-out: Ki α7 nAChRs, membrane binding, 3H-epibatidine, average ± SEM) was 85000 nM, the “Effect on L-dopa-induced AIMs” value ([4]; 1.0 mg/kg/d via minipump, L-dopa 8 mg/kg plus benserazide 15 mg/kg sc) was “fewer total L-dopa-induced AIMs” and the “Effect on L-dopa-induced AIMs” value ([4]; […] via minipump, L-dopa 8 mg/kg plus benserazide) was “results similar to those at the 1.0 mg/kg/d dose of the compound, except for a significant decline in forelimb AIMs”. For the same compound, the “AIM subtypes significantly affected” value [4] was “Axial > forelimb”, the “Decrease in total AIM scores” value [4] was 30% and the “Reduction in L-dopa-induced AIMs” value [4] was 23–32%. The “Total AIMs score” value [4] was about 75, the “% Contralateral limb use, nAChR compound” value ([6]; OFF L-dopa (before L-dopa)) was 3.27 ± 1.5% and the “% Contralateral limb use, nAChR compound” value ([6]; ON L-dopa (60 min after L-dopa)) was 35.6 ± 13.1%. For the same compound, the “Effect on parkinsonism (forepaw asymmetry test)” value ([6]; result in words) was “no significant effect”.

For `c1cnc2cc3c(cc2n1)[C@@H]1CNC[C@H]3C1` [Varenicline], the “Decrease in total AIM scores” value ([3]; severely lesioned rats, non-significant, ref Huang et al., 2011b) is given as 10% and the “Total AIMs score” value ([3]; severely lesioned rats, ref Huang et al., 2011b) is given as about 60.

In the case of `CNC1(C)C2CCC(C2)C1(C)C` (stereo not shown) [mecamylamine], the “Effect on L-dopa-induced AIMs” value ([1]; parkinsonian rats, ref Bordia et al., 2010) is listed as “attenuated AIMs”.
